From ChEMBL document CHEMBL5705889, “Novel mutant-selective EGFR kinase inhibitors against EGFR T790M” (Nature, 2009)
Active and inactive are the calls of the source. No cut-off for these calls is given here.

Legend:
Calu-3 = experiment: cells; assay type: functional, cell-based; details: Homo sapiens, Calu-3, 72 h
BaF3 [1] = experiment: cells; assay type: functional, cell-based; details: Mus musculus, BaF3, 72 h
BaF3 [2] = experiment: cells; assay type: functional, cell-based; details: Mus musculus, BaF3, 72 h; remark: listed apart in the source
BaF3 [3] = experiment: cells; assay type: functional, cell-based; details: Mus musculus, BaF3, 72 h; remark: listed apart in the source
BaF3 [4] = experiment: cells; assay type: functional, cell-based; details: Mus musculus, BaF3, 72 h; remark: listed apart in the source
[5] = biological target: Epidermal growth factor receptor (Homo sapiens, UniProt P00533); experiment: Inhibition of EGFR phosphorylation in human NCI-H1975 cells at 0.01 to 1 uM incubated for 16 hrs by immunoblot analysis; assay type: cell-based; details: dose 0.01-1 µM
Chain of Epidermal growth factor receptor (P00533 whole entry): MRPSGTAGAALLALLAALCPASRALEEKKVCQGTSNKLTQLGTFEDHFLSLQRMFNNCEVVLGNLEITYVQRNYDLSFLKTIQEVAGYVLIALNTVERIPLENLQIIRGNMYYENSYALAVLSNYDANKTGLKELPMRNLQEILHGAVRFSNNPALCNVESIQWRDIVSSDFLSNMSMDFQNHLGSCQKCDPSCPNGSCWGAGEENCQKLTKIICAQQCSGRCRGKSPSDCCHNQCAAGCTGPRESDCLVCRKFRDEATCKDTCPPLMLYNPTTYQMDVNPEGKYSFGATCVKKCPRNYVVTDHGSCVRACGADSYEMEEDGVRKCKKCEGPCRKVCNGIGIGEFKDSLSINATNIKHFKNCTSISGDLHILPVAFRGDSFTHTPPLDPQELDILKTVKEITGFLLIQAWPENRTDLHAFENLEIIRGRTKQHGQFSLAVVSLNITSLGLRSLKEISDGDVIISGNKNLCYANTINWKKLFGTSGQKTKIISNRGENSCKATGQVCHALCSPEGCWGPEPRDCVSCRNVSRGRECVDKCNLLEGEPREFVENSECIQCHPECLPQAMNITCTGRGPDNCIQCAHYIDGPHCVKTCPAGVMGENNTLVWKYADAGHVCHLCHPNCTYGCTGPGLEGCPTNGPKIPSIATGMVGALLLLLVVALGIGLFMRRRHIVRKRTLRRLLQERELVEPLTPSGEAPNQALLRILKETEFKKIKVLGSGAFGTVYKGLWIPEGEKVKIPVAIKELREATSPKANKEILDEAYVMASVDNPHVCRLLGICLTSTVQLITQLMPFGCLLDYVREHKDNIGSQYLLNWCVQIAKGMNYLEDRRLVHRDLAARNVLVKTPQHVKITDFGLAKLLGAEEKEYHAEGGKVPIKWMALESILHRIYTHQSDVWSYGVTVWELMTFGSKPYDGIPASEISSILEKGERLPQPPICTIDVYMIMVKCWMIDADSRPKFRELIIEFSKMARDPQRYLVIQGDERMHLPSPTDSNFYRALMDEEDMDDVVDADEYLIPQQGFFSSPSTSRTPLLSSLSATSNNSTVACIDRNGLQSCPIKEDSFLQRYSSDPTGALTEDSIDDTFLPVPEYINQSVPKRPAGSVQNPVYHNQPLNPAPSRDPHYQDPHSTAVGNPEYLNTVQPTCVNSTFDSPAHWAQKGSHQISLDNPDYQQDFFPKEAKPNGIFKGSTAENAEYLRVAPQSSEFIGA

[6] = biological target: Tyrosine-protein kinase Blk (Homo sapiens, UniProt P51451); experiment: Binding affinity to BLK (unknown origin) assessed as dissociation constant
Chain of Tyrosine-protein kinase Blk (P51451 whole entry): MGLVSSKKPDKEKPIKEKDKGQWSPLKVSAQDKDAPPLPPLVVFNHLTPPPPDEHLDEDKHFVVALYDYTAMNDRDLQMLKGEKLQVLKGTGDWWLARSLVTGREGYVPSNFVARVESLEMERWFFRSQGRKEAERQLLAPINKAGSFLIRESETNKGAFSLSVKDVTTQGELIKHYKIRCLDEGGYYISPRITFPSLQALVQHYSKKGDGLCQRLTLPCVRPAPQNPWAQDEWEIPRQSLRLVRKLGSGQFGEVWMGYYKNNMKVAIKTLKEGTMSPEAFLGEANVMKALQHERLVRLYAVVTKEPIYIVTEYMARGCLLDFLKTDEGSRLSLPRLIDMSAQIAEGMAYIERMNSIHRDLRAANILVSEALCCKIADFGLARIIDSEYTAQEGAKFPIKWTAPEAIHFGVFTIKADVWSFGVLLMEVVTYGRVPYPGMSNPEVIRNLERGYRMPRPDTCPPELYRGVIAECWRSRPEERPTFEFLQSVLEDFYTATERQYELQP

[7] = biological target: Tyrosine-protein kinase BTK (Homo sapiens, UniProt Q06187); experiment: Binding affinity to BTK (unknown origin) assessed as dissociation constant
[8] = biological target: Serine/threonine-protein kinase DCLK3 (Homo sapiens, UniProt Q9C098); experiment: Binding affinity to DCAMKL3 (unknown origin) assessed as dissociation constant
Chain of Serine/threonine-protein kinase DCLK3 (Q9C098 whole entry): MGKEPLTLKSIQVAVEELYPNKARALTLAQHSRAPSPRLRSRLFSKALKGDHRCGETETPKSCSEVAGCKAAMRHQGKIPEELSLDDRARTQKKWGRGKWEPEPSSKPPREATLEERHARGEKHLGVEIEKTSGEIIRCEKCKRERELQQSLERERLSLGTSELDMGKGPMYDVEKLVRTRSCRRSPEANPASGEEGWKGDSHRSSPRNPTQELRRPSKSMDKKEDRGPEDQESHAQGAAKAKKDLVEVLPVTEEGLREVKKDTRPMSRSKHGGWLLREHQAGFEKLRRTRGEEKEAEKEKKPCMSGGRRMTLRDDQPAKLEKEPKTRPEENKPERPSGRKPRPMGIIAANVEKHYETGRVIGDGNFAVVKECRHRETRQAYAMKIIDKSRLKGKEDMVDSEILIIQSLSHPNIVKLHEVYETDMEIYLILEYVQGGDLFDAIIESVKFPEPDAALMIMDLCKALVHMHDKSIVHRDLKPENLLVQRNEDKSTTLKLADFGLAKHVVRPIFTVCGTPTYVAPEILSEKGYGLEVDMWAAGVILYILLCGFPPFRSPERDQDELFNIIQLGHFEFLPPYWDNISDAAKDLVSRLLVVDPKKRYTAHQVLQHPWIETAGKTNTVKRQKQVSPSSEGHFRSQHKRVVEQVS

[9] = biological target: Receptor-type tyrosine-protein kinase FLT3 (Homo sapiens, UniProt P36888, D835Y); experiment: Binding affinity to FLT3 D835Y mutant (unknown origin) assessed as dissociation constant
[10] = biological target: Serine/threonine-protein kinase PLK4 (Homo sapiens, UniProt O00444); experiment: Binding affinity to PLK4 (unknown origin) assessed as dissociation constant
Chain of Serine/threonine-protein kinase PLK4 (O00444 whole entry): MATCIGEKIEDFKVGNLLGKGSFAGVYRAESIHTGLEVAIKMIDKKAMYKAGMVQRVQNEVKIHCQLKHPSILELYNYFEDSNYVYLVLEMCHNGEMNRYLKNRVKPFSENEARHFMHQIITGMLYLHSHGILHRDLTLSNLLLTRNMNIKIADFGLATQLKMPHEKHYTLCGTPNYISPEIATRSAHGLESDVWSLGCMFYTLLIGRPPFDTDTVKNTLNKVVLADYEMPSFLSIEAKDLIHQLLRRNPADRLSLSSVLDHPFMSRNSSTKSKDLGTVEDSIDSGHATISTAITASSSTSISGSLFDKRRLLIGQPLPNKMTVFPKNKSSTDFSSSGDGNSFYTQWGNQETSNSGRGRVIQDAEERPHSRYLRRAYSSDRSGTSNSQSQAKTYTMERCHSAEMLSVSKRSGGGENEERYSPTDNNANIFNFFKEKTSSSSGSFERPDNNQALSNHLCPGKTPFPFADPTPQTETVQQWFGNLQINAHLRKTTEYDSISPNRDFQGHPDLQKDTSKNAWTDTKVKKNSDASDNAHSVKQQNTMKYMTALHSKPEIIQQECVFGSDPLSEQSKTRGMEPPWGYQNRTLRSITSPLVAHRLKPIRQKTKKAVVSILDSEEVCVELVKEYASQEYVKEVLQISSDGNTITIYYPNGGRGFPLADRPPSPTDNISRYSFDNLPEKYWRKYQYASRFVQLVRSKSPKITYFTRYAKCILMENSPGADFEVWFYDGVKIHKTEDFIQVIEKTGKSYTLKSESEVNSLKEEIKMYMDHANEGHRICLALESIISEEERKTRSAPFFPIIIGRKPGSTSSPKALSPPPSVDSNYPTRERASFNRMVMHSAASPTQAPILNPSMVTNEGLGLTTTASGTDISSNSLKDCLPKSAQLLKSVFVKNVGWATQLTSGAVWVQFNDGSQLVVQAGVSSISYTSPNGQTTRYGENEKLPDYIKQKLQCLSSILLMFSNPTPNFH

[11] = biological target: NUAK family SNF1-like kinase 2 (Homo sapiens, UniProt Q9H093); experiment: Binding affinity to SNARK (unknown origin) assessed as dissociation constant
Chain of NUAK family SNF1-like kinase 2 (Q9H093 whole entry): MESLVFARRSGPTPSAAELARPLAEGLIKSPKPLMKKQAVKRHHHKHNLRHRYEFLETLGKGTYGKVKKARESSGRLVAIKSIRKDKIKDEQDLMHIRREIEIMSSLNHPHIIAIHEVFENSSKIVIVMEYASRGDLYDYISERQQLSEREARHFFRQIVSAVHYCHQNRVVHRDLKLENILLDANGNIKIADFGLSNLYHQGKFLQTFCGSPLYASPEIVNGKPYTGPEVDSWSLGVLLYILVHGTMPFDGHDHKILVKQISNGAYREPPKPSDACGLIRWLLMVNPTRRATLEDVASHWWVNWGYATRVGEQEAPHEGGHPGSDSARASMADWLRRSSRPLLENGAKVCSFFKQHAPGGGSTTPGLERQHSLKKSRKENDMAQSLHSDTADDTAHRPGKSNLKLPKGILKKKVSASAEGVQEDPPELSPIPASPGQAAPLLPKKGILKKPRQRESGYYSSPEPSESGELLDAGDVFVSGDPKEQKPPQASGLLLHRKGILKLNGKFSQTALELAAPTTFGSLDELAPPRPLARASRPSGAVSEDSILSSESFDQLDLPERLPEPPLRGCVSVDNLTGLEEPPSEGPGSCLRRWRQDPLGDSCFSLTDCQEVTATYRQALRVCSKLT

[12] = biological target: Cytoplasmic tyrosine-protein kinase BMX (Homo sapiens) (UniProt P51813); experiment: Binding affinity to BMX (unknown origin)
[13] = biological target: Tyrosine-protein kinase JAK2 (Homo sapiens, UniProt O60674); experiment: Inhibition of TEL fused JAK2 (unknown origin) transformed in mouse BaF3 cells; assay type: cell-based
Chain of Tyrosine-protein kinase JAK2 (O60674 whole entry, looked up, the tested form may be a part): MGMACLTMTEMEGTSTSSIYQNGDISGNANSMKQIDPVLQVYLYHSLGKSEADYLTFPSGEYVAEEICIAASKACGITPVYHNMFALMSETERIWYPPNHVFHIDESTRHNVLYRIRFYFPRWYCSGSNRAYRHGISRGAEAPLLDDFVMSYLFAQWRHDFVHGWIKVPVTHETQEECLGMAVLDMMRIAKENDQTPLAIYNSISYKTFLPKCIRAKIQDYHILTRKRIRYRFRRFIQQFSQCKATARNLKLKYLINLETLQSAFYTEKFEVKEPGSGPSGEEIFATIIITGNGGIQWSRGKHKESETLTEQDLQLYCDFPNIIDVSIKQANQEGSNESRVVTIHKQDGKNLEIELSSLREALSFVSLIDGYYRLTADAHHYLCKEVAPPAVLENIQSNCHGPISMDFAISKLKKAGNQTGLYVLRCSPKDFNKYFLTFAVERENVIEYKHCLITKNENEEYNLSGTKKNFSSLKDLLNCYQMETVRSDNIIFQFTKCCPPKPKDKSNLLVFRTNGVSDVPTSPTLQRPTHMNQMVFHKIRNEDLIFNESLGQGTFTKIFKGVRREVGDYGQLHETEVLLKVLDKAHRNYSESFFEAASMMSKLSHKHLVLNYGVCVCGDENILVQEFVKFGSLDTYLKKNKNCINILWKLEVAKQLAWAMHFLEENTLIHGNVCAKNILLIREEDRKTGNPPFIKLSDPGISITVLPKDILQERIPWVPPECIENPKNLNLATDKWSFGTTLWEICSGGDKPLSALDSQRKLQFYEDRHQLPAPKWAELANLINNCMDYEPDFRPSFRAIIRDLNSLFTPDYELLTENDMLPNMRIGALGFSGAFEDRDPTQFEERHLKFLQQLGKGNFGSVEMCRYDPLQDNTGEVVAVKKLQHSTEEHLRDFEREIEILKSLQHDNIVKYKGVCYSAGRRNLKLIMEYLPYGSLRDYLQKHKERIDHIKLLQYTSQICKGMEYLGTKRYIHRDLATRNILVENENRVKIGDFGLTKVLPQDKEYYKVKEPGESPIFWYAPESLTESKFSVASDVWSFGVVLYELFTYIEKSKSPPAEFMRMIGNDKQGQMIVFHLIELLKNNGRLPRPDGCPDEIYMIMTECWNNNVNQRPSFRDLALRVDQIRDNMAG

[14] = Half-life in mouse at 1 mg/kg, iv administered as single dose; assay type: ADME, organism-based; details: in vivo
[15] = Volume of distribution at steady state in mouse at 1 mg/kg, iv administered as single dose; assay type: ADME, organism-based; details: in vivo, read-out: Vdss
[16] = AUC(0 to t) in mouse at 10 mg/kg, po administered as single dose; assay type: ADME, organism-based; details: in vivo
[17] = AUC(0 to infinity) in mouse at 10 mg/kg, po administered as single dose; assay type: ADME, organism-based; details: in vivo
[18] = Half-life in mouse at 10 mg/kg, po administered as single dose; assay type: ADME, organism-based; details: in vivo
[19] = Oral bioavailability in mouse at 10 mg/kg administered as single dose; assay type: ADME, organism-based; details: in vivo
[20] = Drug concentration in mouse plasma at 1 mg/kg, iv administered as single dose and measured after 0.5 hrs; assay type: ADME, organism-based
[21] = Drug concentration in mouse plasma at 10 mg/kg, po administered as single dose and measured after 0.25 hrs; assay type: ADME, organism-based
[22] = Drug concentration in mouse plasma at 10 mg/kg, po administered as single dose and measured after 4 hrs; assay type: ADME, organism-based
[23] = Toxicity in mouse harboring EGFR del E746_A750/T790M mutant assessed as effect on total white blood cell count at 25 mg/kg administered via gavage for 2 weeks; assay type: organism-based; details: in vivo, po, 336 h
Outline: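 Inducible bitransgenic tumor mice gavaged daily, 25 mg/kg, vehicle NMP (10% 1-methyl-2-pyrrolidinone, 90% PEG-300), compared against vehicle-treated mice; weight, serum creatine and total white blood cell count monitored during the study.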

Mus musculus [24] = experiment: In vivo inhibition of AKT phosphorylation in transgenic mouse harboring EGFR L858R/T790M mutant at 2.5 to 25 mg/kg administered as two doses separated by 16 hours by immunoblot analysis; assay type: functional, organism-based; details: dose 2.5-25 mg/kg
Mus musculus [25] = experiment: In vivo inhibition of ERK1/2 phosphorylation in transgenic mouse harboring EGFR L858R/T790M mutant at 2.5 to 25 mg/kg administered as two doses separated by 16 hours by immunoblot analysis; assay type: functional, organism-based; details: dose 2.5-25 mg/kg
Outline: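 Transgenic mice gavaged with compound in 10% 1-methyl-2-pyrrolidinone:90% PEG-300 vehicle; phosphorylation assessed in tissue by immunoblotting per standard protocols.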

Mus musculus [26] = experiment: In vivo antitumor activity in transgenic mouse harboring EGFR delE746_A750/T790M mutant assessed as decrease in Ki67 positive cells at 25 mg/kg administered via gavage for 2 weeks by immunohistochemical analysis; assay type: functional, organism-based
Outline: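 Transgenic EGFR T790M mutant mice were given daily gavage at 25mg/kg in 10% 1-methyl-2-pyrrolidinone:90% PEG-300 vehicle, alongside vehicle-alone controls. Tumor tissue was immunostained by standard protocols, and TUNEL-positive and Ki67-positive cells were counted.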

Mus musculus [27] = experiment: In vivo antitumor activity in transgenic mouse harboring EGFR L858R/T790M mutant assessed as tumor regression at 25 mg/kg, administered via gavage for 2 weeks; assay type: functional, organism-based
Outline: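 Inducible bitransgenic mice carrying EGFR T790M/L858R or exon19 deletion-T790M were dosed by daily gavage at 25mg/kg. The vehicle was 10% 1-methyl-2-pyrrolidinone:90% PEG-300, and the control group received vehicle alone. Tumor response was followed by MRI scanning.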

Mus musculus [28] = experiment: Invivo antitumor activity in transgenic mouse harboring EGFR del19/T790M mutant assessed as reduction in small residual nodules in tumor at 25 mg/kg administered via gavage for 2 weeks by H&E staining based analysis; assay type: functional, organism-based
Outline: (§1)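 EGFR-TL (L858R/T790M) or exon19 deletion-T790M (TD) inducible bitransgenic mice dosed by oral gavage daily at 25 mg/kg; vehicle 10% 1-methyl-2-pyrrolidinone:90% PEG-300. Tumors followed by MRI; lung histology by standard protocols.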

Mus musculus [29] = experiment: Invivo antitumor activity in transgenic mouse harboring EGFR del19/T790M mutant assessed as remodelling/scarring at 25 mg/kg administered via gavage for 2 weeks by H&E staining based analysis; assay type: functional, organism-based
Outline: as §1

Mus musculus [30] = experiment: Invivo antitumor activity in transgenic mouse harboring EGFR L858R/T790M mutant assessed as reduction in small residual nodules in tumor at 25 mg/kg administered via gavage for 2 weeks by H&E staining based analysis; assay type: functional, organism-based
Outline: as §1

Mus musculus [31] = experiment: Invivo antitumor activity in transgenic mouse harboring EGFR L858R/T790M mutant assessed as reduction in nodule remnants in tumor at 25 mg/kg administered via gavage for 2 weeks by H&E staining based analysis; assay type: functional, organism-based
Outline: as §1

BaF3 [32] = experiment: Prevention of EGFR T790M mutant development in mouse BaF3 cells harboring delE746_A750 mutant assessed as reduction in resistant clones with T790M mutant at 0.001 to 1 uM; assay type: functional, cell-based; details: dose 0.001-1 µM
Outline: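 Ba/F3 cells with EGFR L858R or delE746_A750 mutagenized with N-ethyl-N-nitrosourea, then expanded in 100 nM or 1 μM inhibitor; resistant clones isolated and characterized for EGFR T790M.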

PC-9 = experiment: Prevention of EGFR T790M mutant development in human PC-9 cells harboring delE746_A750 mutant assessed as reduction in resistant cells with T790M mutant at 1 uM; assay type: functional, cell-based

IC50 (Calu-3): 1960 nM | IC50 (BaF3 [1]): 2 nM | IC50 (BaF3 [2]): > 3300 nM | IC50 (BaF3 [3]): > 3300 nM | IC50 (BaF3 [4]): 619 nM | inhibition [5]: Active | Kd [6]: 220 nM | Kd [7]: 36 nM | Kd [8]: 910 nM | Kd [9]: 33 nM | Kd [10]: 100 nM | Kd [11]: 10 nM | Activity [12]: inactive | IC50 [13]: 3760 nM | half-life [14]: 1.76 h | Vd [15]: 1.54 L/kg | AUC(0-t) [16]: 2390 ng·h/mL | AUC(0-inf) [17]: 2400 ng·h/mL | half-life [18]: 2.46 h | bioavailability [19]: 24.5% | concentration at 0.5 h [20]: 451 ng/mL | concentration at 0.25 h [21]: 429 ng/mL | concentration at 4 h [22]: 214 ng/mL
Structure (SMILES): C=CC(=O)Nc1cccc(Oc2nc(Nc3ccc(N4CCN(C)CC4)cc3OC)ncc2Cl)c1
Activity [23]: Non-Toxic | inhibition (Mus musculus [24]): Active | inhibition (Mus musculus [25]): Active | Activity (Mus musculus [26]): Active | Activity (Mus musculus [27]): Active | Activity (Mus musculus [28]): Active | Activity (Mus musculus [29]): Active | Activity (Mus musculus [30]): Active | Activity (Mus musculus [31]): Active | Activity (BaF3 [32]): Active | Activity (PC-9): Active
